Reference: ChEMBL document CHEMBL1155262, “A new class of anticonvulsants possessing 6 Hz activity: 3,4-dialkyloxy thiophene bishydrazones” (Eur J Med Chem, 2009)
Active and inactive are the calls of the source. The rule behind the calls is not given here.

Assays:
Mus musculus [1] = assay: Anticonvulsant activity in mouse CF1 albino assessed as inhibition of subcutaneous metrazole-induced seizure at 300 mg/kg, ip after 0.5 hrs; assay type: functional, organism-based; set-up: dose 300 mg/kg
Mus musculus [2] = assay: Anticonvulsant activity in mouse CF1 albino assessed as inhibition of maximal electric shock-induced seizure at 300 mg/kg, ip after 0.5 hrs; assay type: functional, organism-based; set-up: dose 300 mg/kg
Method in brief: (§1)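 Male CF-1 albino mice (18–25 g); compound suspended in 0.5% methyl cellulose/water or PEG 200, given i.p. at 30, 100 and 300 mg/kg (0.01 mL/g). Tested 0.5 or 4 h after dosing. Protection = abolition of hind limb tonic extensor component of MES seizure.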

Mus musculus [3] = assay: Anticonvulsant activity in ip dosed mouse CF1 albino assessed as inhibition of maximal electric shock-induced seizure after 4 hrs; assay type: functional; method in brief: as §1
Mus musculus [4] = assay: Anticonvulsant activity in mouse CF1 albino assessed as inhibition of subcutaneous metrazole-induced seizure at 300 mg/kg, ip after 4 hrs; assay type: functional, organism-based; set-up: dose 300 mg/kg
Mus musculus [5] = assay: Neurotoxicity against mouse CF1 albino assessed as minimal motor impairment at 300 mg/kg, ip after 0.5 hrs by rotord test; assay type: toxicity, organism-based; set-up: dose 300 mg/kg, route intraperitoneal; details: in vivo
Method in brief: (§2)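 Rotorod minimal motor impairment in male CF-1 albino mice (18–25 g) after i.p. dosing at 30, 100 or 300 mg/kg in 0.5% methyl cellulose/water or PEG 200. Mice placed on a rod rotating at 6 rpm at 0.5 or 4 h. Value is minimum dose causing impairment in at least one mouse.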

Mus musculus [6] = assay: Neurotoxicity against mouse CF1 albino assessed as minimal motor impairment at 300 mg/kg, ip after 4 hrs by rotord test; assay type: toxicity, organism-based; set-up: dose 300 mg/kg, route intraperitoneal; details: in vivo; method in brief: as §2
Mus musculus [7] = assay: Anticonvulsant activity in mouse CF1 albino assessed as inhibition of maximal electric shock-induced seizure at 300 mg/kg, ip after 4 hrs; assay type: functional, organism-based; set-up: dose 300 mg/kg; method in brief: as §1
Mus musculus [8] = assay: Anticonvulsant activity in ip dosed mouse CF1 albino assessed as inhibition of subcutaneous metrazole-induced seizure after 4 hrs; assay type: functional
Mus musculus [9] = assay: Neurotoxicity against ip dosed mouse CF1 albino assessed as minimal motor impairment after 0.5 hrs by rotord test; assay type: toxicity, organism-based; details: in vivo; method in brief: as §2
Mus musculus [10] = assay: Anticonvulsant activity in mouse CF1 albino assessed as inhibition of minimal electric shock-induced seizure at 50 mg/kg, ip after 0.5 hrs; assay type: functional, organism-based; set-up: dose 50 mg/kg
Method in brief: (§3)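 6 Hz psychomotor seizure model in male CF-1 albino mice dosed i.p. Four mice per time point (0.25, 0.5, 1, 2, 4 h) received corneal-electrode current of 32 mA for 3 s. Untreated mice show a minimal clonic phase followed by stereotyped automatistic behaviour. Results given as number protected out of 4.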

Mus musculus [11] = assay: Anticonvulsant activity in mouse CF1 albino assessed as inhibition of minimal electric shock-induced seizure at 50 mg/kg, ip after 1 hr; assay type: functional, organism-based; set-up: dose 50 mg/kg; method in brief: as §3
Mus musculus [12] = assay: Anticonvulsant activity in mouse CF1 albino assessed as inhibition of minimal electric shock-induced seizure at 50 mg/kg, ip after 2 hrs; assay type: functional, organism-based; set-up: dose 50 mg/kg; method in brief: as §3
Mus musculus [13] = assay: Anticonvulsant activity in mouse CF1 albino assessed as inhibition of minimal electric shock-induced seizure at 50 mg/kg, ip after 4 hrs; assay type: functional, organism-based; set-up: dose 50 mg/kg; method in brief: as §3
Mus musculus [14] = assay: Anticonvulsant activity in mouse CF1 albino assessed as inhibition of minimal electric shock-induced seizure at 50 mg/kg, ip after 0.25 hrs; assay type: functional, organism-based; set-up: dose 50 mg/kg; method in brief: as §3
Mus musculus [15] = assay: Anticonvulsant activity in mouse CF1 albino assessed as inhibition of minimal electric shock-induced seizure at 100 mg/kg, ip after 0.5 hrs; assay type: functional, organism-based; set-up: dose 100 mg/kg; method in brief: as §3
Mus musculus [16] = assay: Anticonvulsant activity in mouse CF1 albino assessed as inhibition of minimal electric shock-induced seizure at 100 mg/kg, ip after 0.25 hrs; assay type: functional, organism-based; set-up: dose 100 mg/kg; method in brief: as §3
Mus musculus [17] = assay: Anticonvulsant activity in mouse CF1 albino assessed as inhibition of minimal electric shock-induced seizure at 100 mg/kg, ip after 4 hrs; assay type: functional, organism-based; set-up: dose 100 mg/kg; method in brief: as §3
Mus musculus [18] = assay: Neurotoxicity against ip dosed mouse CF1 albino assessed as minimal motor impairment after 4 hrs by rotord test; assay type: toxicity, organism-based; details: in vivo; method in brief: as §2
Mus musculus [19] = assay: Anticonvulsant activity in mouse CF1 albino assessed as inhibition of minimal electric shock-induced seizure at 100 mg/kg, ip after 1 hr; assay type: functional, organism-based; set-up: dose 100 mg/kg; method in brief: as §3
Mus musculus [20] = assay: Anticonvulsant activity in mouse CF1 albino assessed as inhibition of minimal electric shock-induced seizure at 100 mg/kg, ip after 2 hrs; assay type: functional, organism-based; set-up: dose 100 mg/kg; method in brief: as §3
Mus musculus [21] = assay: Anticonvulsant activity in mouse CF1 albino assessed as inhibition of minimal electric shock-induced seizure at 30 mg/kg, ip after 0.25 hrs; assay type: functional, organism-based; set-up: dose 30 mg/kg; method in brief: as §3
Mus musculus [22] = assay: Anticonvulsant activity in mouse CF1 albino assessed as inhibition of minimal electric shock-induced seizure at 30 mg/kg, ip after 0.5 hrs; assay type: functional, organism-based; set-up: dose 30 mg/kg; method in brief: as §3
Mus musculus [23] = assay: Anticonvulsant activity in mouse CF1 albino assessed as inhibition of minimal electric shock-induced seizure at 30 mg/kg, ip after 1 hr; assay type: functional, organism-based; set-up: dose 30 mg/kg; method in brief: as §3
Mus musculus [24] = assay: Anticonvulsant activity in mouse CF1 albino assessed as inhibition of minimal electric shock-induced seizure at 30 mg/kg, ip after 2 hrs; assay type: functional, organism-based; set-up: dose 30 mg/kg; method in brief: as §3
Mus musculus [25] = assay: Anticonvulsant activity in mouse CF1 albino assessed as inhibition of minimal electric shock-induced seizure at 30 mg/kg, ip after 4 hrs; assay type: functional, organism-based; set-up: dose 30 mg/kg; method in brief: as §3

Row | Compound | Activity (Mus musculus [1]) | Activity (Mus musculus [2]) | Activity (Mus musculus [4]) | Activity (Mus musculus [6]) | Activity (Mus musculus [7]) | Activity (Mus musculus [9]) | Activity (Mus musculus [17]) | Activity (Mus musculus [19]) | other results
1 | CCCCCCCOc1c(C(=O)NN)sc(C(=O)NN)c1OCCCCCCC | inactive | inactive | inactive | Not Active | – | – | – | – | Activity (Mus musculus [3]): 100 mg/kg; Activity (Mus musculus [5]): Not Active
2 | CCCOc1c(C(=O)N/N=C(/C)c2cc(Cl)sc2Cl)sc(C(=O)N/N=C(/C)c2cc(Cl)sc2Cl)c1OCCC | inactive | inactive | – | Not Active | inactive | 300 mg/kg | – | – | Activity (Mus musculus [8]): 300 mg/kg
3 | CCCCCCCOc1c(C(=O)N/N=C/c2ccc3c(c2)c2ccccc2n3CC)sc(C(=O)N/N=C/c2ccc3c(c2)c2ccccc2n3CC)c1OCCCCCCC | – | – | – | – | – | – | – | – | Activity (Mus musculus [10]): inactive; Activity (Mus musculus [11]): inactive; Activity (Mus musculus [12]): inactive; Activity (Mus musculus [13]): inactive; Activity (Mus musculus [14]): inactive
4 | CCCOc1c(C(=O)N/N=C(/C)c2ccc(Br)s2)sc(C(=O)N/N=C(/C)c2ccc(Br)s2)c1OCCC | – | – | – | – | – | – | – | – | Activity (Mus musculus [15]): inactive
5 | CCCOc1c(C(=O)N/N=C/c2ccc([N+](=O)[O-])cc2)sc(C(=O)N/N=C/c2ccc([N+](=O)[O-])cc2)c1OCCC | inactive | inactive | inactive | Not Active | inactive | 100 mg/kg | – | – | –
6 | CCCOc1c(C(=O)N/N=C(/C)c2ccsc2)sc(C(=O)N/N=C(/C)c2ccsc2)c1OCCC | – | – | – | – | – | – | inactive | – | Activity (Mus musculus [16]): inactive
7 | CCCOc1c(C(=O)N/N=C2/C(=O)Nc3ccccc32)sc(C(=O)N/N=C2/C(=O)Nc3ccccc32)c1OCCC | inactive | inactive | inactive | – | – | 100 mg/kg | inactive | inactive | Activity (Mus musculus [3]): 300 mg/kg; Activity (Mus musculus [18]): 300 mg/kg; Activity (Mus musculus [20]): inactive
8 | CCCOc1c(C(=O)N/N=C/c2ccccc2O)sc(C(=O)N/N=C/c2ccccc2O)c1OCCC | inactive | inactive | – | Not Active | inactive | – | inactive | – | Activity (Mus musculus [8]): 300 mg/kg; Activity (Mus musculus [5]): Not Active; Activity (Mus musculus [16]): inactive; Activity (Mus musculus [20]): inactive
9 | O=C(N/N=C/c1ccc([N+](=O)[O-])cc1)c1sc(C(=O)N/N=C/c2ccc([N+](=O)[O-])cc2)c(OCc2ccccc2)c1OCc1ccccc1 | inactive | inactive | inactive | Not Active | inactive | 100 mg/kg | – | – | –
10 | CCCOc1c(C(=O)N/N=C/c2cccnc2N)sc(C(=O)N/N=C/c2cccnc2N)c1OCCC | – | – | – | – | – | – | inactive | inactive | Activity (Mus musculus [15]): inactive; Activity (Mus musculus [20]): inactive
11 | CCCCCCCOc1c(C(=O)N/N=C(\C)c2cccs2)sc(C(=O)N/N=C(\C)c2cccs2)c1OCCCCCCC | – | – | – | – | – | – | – | inactive | Activity (Mus musculus [21]): inactive; Activity (Mus musculus [22]): inactive; Activity (Mus musculus [23]): inactive; Activity (Mus musculus [24]): inactive; Activity (Mus musculus [25]): inactive
12 | CCCCCCCOc1c(C(=O)N/N=C2/C(=O)Nc3ccccc32)sc(C(=O)N/N=C2/C(=O)Nc3ccccc32)c1OCCCCCCC | – | – | – | – | – | – | – | inactive | Activity (Mus musculus [16]): inactive
